Experimental data from ChEMBL document CHEMBL1126020, “Potent non-6-fluoro-substituted quinolone antibacterials: synthesis and biological activity” (1992).
≈ marks a conversion by molar mass, not a printed value.

Tests used:
Format in all cases: functional
[1] = system: Enterobacter cloacae; assay: In vitro antimicrobial activity against strain Enterobacter cloacae 9656
[2] = system: Klebsiella pneumoniae; assay: In vitro antimicrobial activity against strain Klebsiella pneumoniae 9664
Outline: (§1)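 MICs by serial 2-fold broth dilution in nutrient broth. Inoculum adjusted to 10^6 CFU/mL, with compounds tested from 0.0005 to 250 μg/mL. Plates incubated 18 h at 37 °C. MIC taken as the lowest concentration preventing visible bacterial growth.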

[3] = system: Streptococcus pneumoniae; assay: In vitro antimicrobial activity against strain Streptococcus pneumoniae 9585; outline: as §1
[4] = system: Enterococcus faecalis; assay: In vitro antimicrobial activity against strain Enterococcus faecalis 9809; outline: as §1
[5] = system: Escherichia coli; assay: In vitro antimicrobial activity against strain Escherichia coli 15119; outline: as §1
[6] = system: Morganella morganii; assay: In vitro antimicrobial activity against strain Morganella morganii 15153; outline: as §1
[7] = system: Pseudomonas aeruginosa; assay: In vitro antimicrobial activity against strain Pseudomonas aeruginosa 9843; outline: as §1
[8] = system: Staphylococcus aureus; assay: In vitro antimicrobial activity against strain Staphylococcus aureus 9537; outline: as §1
[9] = system: Proteus mirabilis; assay: In vitro antimicrobial activity against strain Proteus mirabilis 9900; outline: as §1

| Compound | MIC [1] [mg/L] | MIC [2] [mg/L] | MIC [3] [mg/L] | MIC [4] [mg/L] | MIC [5] [mg/L] | MIC [6] [mg/L] | MIC [7] [mg/L] | MIC [8] [mg/L] | MIC [9] [mg/L] |
| --- | --- | --- | --- | --- | --- | --- | --- | --- | --- |
| NC1CCN(c2cc3c(cc2F)c(=O)c(C(=O)O)cn3C2CC2)C1 (stereo not given) | 0.004 (≈ 0.0121 µM) | 0.03 (≈ 0.0905 µM) | 0.13 (≈ 0.392 µM) | 0.25 (≈ 0.754 µM) | 0.004 (≈ 0.0121 µM) | 0.016 (≈ 0.0483 µM) | 0.25 (≈ 0.754 µM) | 0.03 (≈ 0.0905 µM) | 0.03 (≈ 0.0905 µM) |
| NC1CCN(c2c(F)cc3c(=O)c(C(=O)O)cn(C4CC4)c3c2F)C1 (stereo not given) | 0.016 (≈ 0.0458 µM) | 0.03 (≈ 0.0859 µM) | 0.03 (≈ 0.0859 µM) | 2 (≈ 5.73 µM) | 0.008 (≈ 0.0229 µM) | 0.016 (≈ 0.0458 µM) | 0.13 (≈ 0.372 µM) | 0.008 (≈ 0.0229 µM) | 0.016 (≈ 0.0458 µM) |
| NC1CCN(c2cc(F)c3c(=O)c(C(=O)O)cn(C4CC4)c3c2F)C1 (stereo not given) | 0.06 (≈ 0.172 µM) | 0.13 (≈ 0.372 µM) | 4 (≈ 11.5 µM) | 4 (≈ 11.5 µM) | 0.06 (≈ 0.172 µM) | 0.06 (≈ 0.172 µM) | 2 (≈ 5.73 µM) | 0.13 (≈ 0.372 µM) | 0.13 (≈ 0.372 µM) |
| NC1CCN(c2ccc3c(=O)c(C(=O)O)cn(C4CC4)c3c2)C1 (stereo not given) | 0.13 (≈ 0.415 µM) | 0.06 (≈ 0.191 µM) | 2 (≈ 6.38 µM) | 4 (≈ 12.8 µM) | 0.008 (≈ 0.0255 µM) | 0.13 (≈ 0.415 µM) | 0.5 (≈ 1.6 µM) | 0.25 (≈ 0.798 µM) | 0.13 (≈ 0.415 µM) |
| NC1CCN(c2cc(F)c3c(=O)c(C(=O)O)cn(C4CC4)c3c2)C1 (stereo not given) | 0.13 (≈ 0.392 µM) | 0.5 (≈ 1.51 µM) | 4 (≈ 12.1 µM) | 16 (≈ 48.3 µM) | 0.13 (≈ 0.392 µM) | 0.25 (≈ 0.754 µM) | 4 (≈ 12.1 µM) | 1 (≈ 3.02 µM) | 0.5 (≈ 1.51 µM) |
| NC1CCN(c2ccc3c(=O)c(C(=O)O)cn(C4CC4)c3c2F)C1 (stereo not given) | 0.03 (≈ 0.0905 µM) | 0.016 (≈ 0.0483 µM) | 0.5 (≈ 1.51 µM) | 0.25 (≈ 0.754 µM) | 0.008 (≈ 0.0241 µM) | 0.016 (≈ 0.0483 µM) | 0.25 (≈ 0.754 µM) | 0.03 (≈ 0.0905 µM) | 0.03 (≈ 0.0905 µM) |
| O=C(O)c1cn(C2CC2)c2cc(N3CCNCC3)c(F)cc2c1=O [CIPROFLOXACIN] |  | 0.06 (≈ 0.181 µM) | 0.25 (≈ 0.754 µM) | 0.5 (≈ 1.51 µM) |  | 0.08 (≈ 0.241 µM) |  | 0.06 (≈ 0.181 µM) | 0.008 (≈ 0.0241 µM) |
